Legend:
Format in all cases: functional, organism-based
[1] = tested on: Plasmodium falciparum; assay: Antimalarial activity against Plasmodium falciparum Kenyan isolates expressing DHFR Ser108Asn and Cys59Arg or Ser108Asn and Asn51Ile double mutant by [3H]hypoxanthine incorporation assay
Procedure, shortened: (§1)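 Kenyan isolates (Kilifi, 2006–2008) adapted to long-term in vitro culture; dhfr codons 108, 51, 59, 164 genotyped by PCR-RFLP. Cultured in RPMI 1640 with 10% human serum, 25 mM bicarbonate, 2 mM glutamine, 25 mM HEPES, 5 nM para-aminobenzoic acid, 23 nM folic acid, in washed human erythrocytes. Graded drug concentrations; [3H]hypoxanthine incorporation; IC50 by nonlinear regression of dose-response.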

[2] = tested on: Plasmodium falciparum; assay: Antimalarial activity against Plasmodium falciparum Kenyan isolates expressing DHFR Ser108Asn, Asn51Ile and Cys59Arg triple mutant by [3H]hypoxanthine incorporation assay; procedure, shortened: as §1
[3] = tested on: Plasmodium falciparum; assay: Antimalarial activity against Plasmodium falciparum isolate Kil-164 expressing DHFR Ser108Asn, Asn51Ile, Cys59Arg and Ile164Leu quadruple mutant by [3H]hypoxanthine incorporation assay; procedure, shortened: as §1
[4] = tested on: Plasmodium falciparum; assay: Antimalarial activity against pyrimethamine-resistant Plasmodium falciparum V1S expressing DHFR quadruple mutant with point mutations at codons 108, 51, 59 and 164 gene by [3H]hypoxanthine incorporation assay
[5] = tested on: Plasmodium falciparum; assay: Antimalarial activity against pyrimethamine-sensitive Plasmodium falciparum 3D7 expressing wild type DHFR by [3H]hypoxanthine incorporation assay
[6] = tested on: Plasmodium falciparum; assay: Antimalarial activity against Plasmodium falciparum Kenyan isolates by [3H]hypoxanthine incorporation assay

| SMILES | IC50 [1] | IC50 [2] | IC50 [3] | IC50 [4] | IC50 [5] | IC50 [6] |
| --- | --- | --- | --- | --- | --- | --- |
| CN(Cc1cnc2nc(N)nc(N)c2n1)c1ccc(C(=O)N[C@@H](CCC(=O)O)C(=O)O)cc1 [METHOTREXATE] | 84.9 nM | 83.6 nM | 56.6 nM | 40 nM | 49.9 nM | 83.6 nM |
| CC1(C)N=C(N)N=C(N)N1OCCCOc1cc(Cl)c(Cl)cc1Cl | 0.069 nM | 0.1 nM | 0.012 nM | 0.063 nM | 0.015 nM | 0.072 nM |
| CCc1nc(N)nc(N)c1-c1ccc(Cl)cc1 [PYRIMETHAMINE] | – | – | – | 6930 nM | 3.9 nM | 733 nM |
| CC1(C)N=C(N)N=C(N)N1c1ccc(Cl)c(Cl)c1 [CHLORCYCLOGUANIL] | 38.1 nM | 40 nM | 87.7 nM | 92.3 nM | 0.011 nM | 37.8 nM |
| COc1cc(NCc2ccc3nc(N)nc(N)c3c2C)cc(OC)c1OC [TRIMETREXATE] | 40.9 nM | 20.9 nM | 44.7 nM | 24.8 nM | 1.9 nM | 30 nM |
| COc1cc(Cc2cnc(N)nc2N)cc(OC)c1OC [TRIMETHOPRIM] | 9310 nM | 33700 nM | 155000 nM | 102000 nM | 407 nM | 29700 nM |

Source: ChEMBL document CHEMBL1649566, “In vitro activity of antifolate and polymorphism in dihydrofolate reductase of Plasmodium falciparum isolates from the Kenyan coast: emergence of parasites with Ile-164-Leu mutation” (Antimicrob Agents Chemother, 2009)
